T cruzi growth-1: inhibitors of T. cruzi proliferation; T. cruzi beta-gal in NIH3T3, GalScreen luminescence, 90 h; inhibition, % at 8.34 µM; 77,000 tested, 5.9% active; AID 624255;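 active = mean inhibition above about 93%, with at least 55% of replicates each passing it, limit read from the data, passing the limit was not always enough; inconclusive = only one of those two conditions holds; inactive = neither condition holds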
IDH1 mut inh: IDH1 R132H (human) inhibition; inhibition, % at 10 µM; 70,000 tested, 0.18% active; O75874; IDH1 R132H reductase, diaphorase/resazurin fluorescence, 60 min; AID 624101; in the data active = inhibition above about 34%; inconclusive = no clear call, values can overlap the other calls; inactive = below about 11%;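 note: 0% = DMSO and 100% = no enzyme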
GASC1 inh: inhibitors of human demethylase GASC-1 KDM4C; GST-KDM4C 2-372, H3K9me3 peptide, LANCE TR-FRET; 96,000 tested, 0.15% active; Q9H3R0; inhibition, % at 12.5 µM;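 active = mean replicate inhibition above about 25%, with at least 55% of replicates also reaching it, limit read from the data, passing the limit was not always enough; inconclusive = only one of those two conditions met; inactive = neither condition met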
Target sequence (Q9H3R0 2-372 limits assumed): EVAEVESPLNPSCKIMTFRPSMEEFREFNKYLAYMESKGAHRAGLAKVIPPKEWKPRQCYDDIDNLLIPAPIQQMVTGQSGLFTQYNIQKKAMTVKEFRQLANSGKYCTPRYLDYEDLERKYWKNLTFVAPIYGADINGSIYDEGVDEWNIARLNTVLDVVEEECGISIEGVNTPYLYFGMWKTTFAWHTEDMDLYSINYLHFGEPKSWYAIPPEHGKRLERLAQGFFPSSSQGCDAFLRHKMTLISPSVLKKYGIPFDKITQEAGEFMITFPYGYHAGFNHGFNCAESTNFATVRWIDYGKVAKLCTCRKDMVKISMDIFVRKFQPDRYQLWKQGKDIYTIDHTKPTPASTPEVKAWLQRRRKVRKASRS
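Compound: one test concentration per compound; Material: GST-GASC-1 enzyme fragment 2-372; Amount: GASC-1 enzyme at 10 nM final in reaction; Also added: H3K9me3 peptide substrate, Fe(II), 2-oxoglutarate; Technique: LANCE TR-FRET; Times: 30 min demethylation and 1 h detection at room temperature.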
Pf Dd2 inh: blocks growth of Plasmodium falciparum Dd2 parasites | 94,000 tested, 2.3% active | activity change, % at 10 µM | P. falciparum Dd2 growth, SYBR Green, 72 h; active compounds read low; in the data active = activity change below about -80%; inconclusive = no clear call, values can overlap the other calls
T cruzi growth-2: inhibitors of T. cruzi proliferation; T. cruzi beta-gal in NIH3T3, GalScreen luminescence, 90 h; 5,600 tested, 72% active; AID 651739; shares compounds with T cruzi growth-1; inhibition, % at 8.35 µM;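 active = mean replicate inhibition above about 95% and at least 55% of replicates individually reaching it, limit read from the data; inconclusive = only one of the two criteria is met; inactive = neither criterion is met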
T cruzi growth-3: inhibitors of T. cruzi proliferation. 5,600 tested, 21% active. AID 651740. shares compounds with T cruzi growth-1. T. cruzi beta-gal in NIH3T3, GalScreen luminescence, 90 h. inhibition, % at 2.09 µM;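 active = mean inhibition above about 95%, with at least 55% of replicates also reaching it, limit read from the data; inconclusive = meets just one of the two conditions; inactive = meets neither condition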;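 note: plate controls were neutral control median for no effect and positive control median for full effect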
3T3 cytotox: cytotoxicity in mouse NIH/3T3 fibroblasts | cytotoxicity (signal decrease), % at 8.35 µM | 5,600 tested, 14% active | shares compounds with T cruzi growth-1 | NIH/3T3 viability, CellTiter-Glo ATP luminescence, 90 h | AID 651742;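 active = mean signal decrease across replicates above about 35% based on untreated-well scatter, with enough replicates individually passing, limit read from the data; inconclusive = no rule stated though some were filed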;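 note: 0% = median of neutral control wells and 100% = median of positive control wells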
3T3 cytotox 2: kills mouse NIH/3T3 fibroblasts; shares compounds with T cruzi growth-1; NIH/3T3 viability, CellTiter-Glo ATP luminescence, 90 h; inhibition, % at 24.9 µM; 5,600 tested, 56% active; AID 651744;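 active = mean loss of cell viability signal at or above a set limit, and enough replicates individually reaching it; inconclusive = meets only the mean limit or only the replicate share; inactive = meets neither condition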;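 note: 0% = median of neutral control wells and 100% = median of positive control wells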
Numbers without * were called inactive; ? = inconclusive; . = not tested or not shown. This is a sample that favours compounds with a hit; in the whole collection about 5.8% have one here.

SMILES	T cruzi growth-1	IDH1 mut inh	GASC1 inh	Pf Dd2 inh	T cruzi growth-2	T cruzi growth-3	3T3 cytotox	3T3 cytotox 2
C[C@@H]1CN([C@H](C)CO)C(=O)c2cc(C#CC3CC3)cnc2O[C@@H]1CN(C)C(=O)Nc1ccccc1	107*	-5	0	-12	53	46	-5	20
O=C(C[C@@H]1CC[C@@H]2[C@H](COC[C@H](O)CN2CC2CCOCC2)O1)NCc1ccc(Cl)cc1	-47	.	-1	14	.	.	.	.
C[C@@H]1CN([C@H](C)CO)S(=O)(=O)c2ccc(C#Cc3ccc(F)cc3)cc2O[C@H]1CN(C)S(=O)(=O)c1ccc(F)cc1	110*	-3	0	-34	98*	110*	41*	55*
C[C@@H]1CN([C@H](C)CO)C(=O)CCCn2nncc2CO[C@H]1CN(C)Cc1ccc(-c2ccccc2)cc1	-53	.	1	-21	.	.	.	.
C[C@@H]1CCCCO[C@@H](CN(C)Cc2ccc(C(F)(F)F)cc2)[C@H](C)CN([C@@H](C)CO)C(=O)c2cc(NS(=O)(=O)c3cccs3)ccc2O1	112*	.	0	-40	103*	99*	?	106*
CCC(=O)N1CC2(CN(C(=O)c3cccnc3)C2)c2c([nH]c3cc(OC)ccc23)[C@@H]1CO	.	.	1	0	.	.	.	.
C[C@H](CO)N1C[C@H](C)[C@@H](CN(C)Cc2ccccc2)Oc2c(NC(=O)c3ccncc3)cccc2C1=O	65	.	0	-28	.	.	.	.
COc1ccc(NC(=O)N(C)C[C@H]2Oc3cc(C#CCC(C)C)ccc3S(=O)(=O)N([C@H](C)CO)C[C@@H]2C)cc1	88	2	6	-60	.	.	.	.
Cc1c(NC(=O)C(C)N2C(=O)c3ccccc3C2=O)c(=O)n(-c2ccccc2)n1C (centres undefined)	.	10	.	.	.	.	.	.
COc1cccc(-c2ccc3c(c2)O[C@@H](CN(C)C(=O)C2CCC2)[C@@H](C)CN([C@@H](C)CO)S3(=O)=O)c1	93	.	-2	-35	.	.	.	.
C[C@H](CO)N1C[C@H](C)[C@H](CN(C)Cc2ccc(C(=O)Nc3ccccc3N)cc2)OCc2cnnn2CCCC1=O	106*	-5	-1	-26	108*	59	18	26
C[C@H]1CN([C@@H](C)CO)C(=O)c2cc(NS(=O)(=O)c3ccccc3)ccc2O[C@@H]1CN(C)Cc1ccc(C(F)(F)F)cc1	104*	2	5	16	70	64	24	39*
C[C@@H]1CN([C@@H](C)CO)C(=O)c2cc(NC(=O)Nc3ccc4c(c3)OCO4)ccc2O[C@H]1CN(C)Cc1ccc(-c2ccccc2)cc1	96*	.	-1	-27	102*	91	32	82*
C[C@@H]1CN([C@H](C)CO)C(=O)c2cc(NS(C)(=O)=O)ccc2O[C@H]1CN(C)Cc1ccc(C(=O)O)cc1	-167	.	-1	44	.	.	.	.
Cc1noc(C)c1NC(=O)N(C)C[C@@H]1Oc2ccc(NC(=O)C3CCCCC3)cc2CC(=O)N([C@H](C)CO)C[C@@H]1C	2	-1	2	11	.	.	.	.
COc1cccc(S(=O)(=O)N2C[C@@H](O)COC[C@@H]3O[C@@H](CC(=O)N4CCN(c5ccccc5)CC4)CC[C@H]32)c1	18	.	-2	.	.	.	.	.
C[C@H](CO)N1C[C@H](C)[C@H](CN(C)C(=O)c2ccncc2)Oc2ncc(/C=C/c3ccccc3)cc2C1=O	49	0	-1	-6	.	.	.	.
C[C@H](CO)N1C[C@H](C)[C@@H](CN(C)Cc2ccc(Cl)c(Cl)c2)OCCCC[C@H](C)Oc2ccc(NS(=O)(=O)c3cccs3)cc2C1=O	?	.	-1	-20	85	107*	11	104*
CC(C)NC(=O)Nc1ccc2c(c1)C(=O)N([C@H](C)CO)C[C@@H](C)[C@@H](CN(C)C(=O)Cc1ccccc1)OCCCC[C@H](C)O2	3	2	0	-64	.	.	.	.

Bioassay records deposited in PubChem BioAssay by Broad Institute.
